Measured values from ChEMBL document CHEMBL4118251 (J Med Chem, 2018).

Experiments:
[1] = target: Glucagon-like peptide 1 receptor (Homo sapiens, UniProt P43220); experiment: Agonist activity at human GLP1R expressed in HEK293 cells assessed as cAMP accumulation after 30 mins by HTRF assay; type: functional, cell-based
[2] = tested on: Cynomolgus monkey; experiment: Antiobesity activity in diet-induced obesity cynomolgus monkey model assessed as reduction in body weight at 1.5 ug/kg on day 1 to 3, 3 ug/kg on day 4 to 6, 4.5 ug/kg on day 7 to 9, 6 ug/kg from day 10 to 17 and 8 ug/kg on day 18 to 42 administered sc once daily measured every 3 to 4 days during compound dosing relative to control; type: functional, Macaca fascicularis; set-up: scale not given: the % may be the effect or the level left
Procedure, shortened: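 Obese diabetic cynomolgus monkeys were offered about 680 kcal/day. They were block-randomized into 3 groups by body weight, fasted glucose and %HbA1C. Dosing was once daily sc in PBS vehicle over a 6-week study with ramped doses. Food and water intake were logged daily, and body weight was measured every 3–4 days. Two insulin-requiring vehicle animals were excluded.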

[3] = Solubility in pH 4.5 acetate buffer at 10 mg/ml after 2 hrs in presence of 0.5% phenol by UPLC-UV analysis
[4] = target: Glucagon receptor (Homo sapiens, UniProt P47871); experiment: Agonist activity at human glucagon receptor expressed in HEK293 cells assessed as cAMP accumulation after 30 mins by HTRF assay; type: functional, cell-based
[5] = Agonist activity at monkey glucagon receptor expressed in HEK293 cells assessed as cAMP accumulation after 30 mins by HTRF assay; type: cell-based, Macaca mulatta; conditions: Macaca mulatta, HEK293, 0.5 h
Procedure, shortened: (§1)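 HEK293 lines stably expressing human or monkey receptor were detached with accutase. Cells were resuspended at 400 000 cells/mL in HBSS/20 mM HEPES/0.1% BSA/2 mM IBMX and exposed to peptide for 30 min at room temperature. cAMP was read by HTRF (665/620 nm) after 1 h lysis.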

[6] = Plasma concentration in diet-induced obesity cynomolgus monkey model at 8 ug/kg, sc for 6 weeks measured 22 hrs post dose on day 43 by LC-MS analysis; type: ADME, organism-based, Macaca fascicularis; conditions: 0.008 mg/kg
Procedure, shortened: (§2)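 Obese diabetic cynomolgus monkeys were dosed once daily sc with PBS-diluted drug for 6 weeks. On day 43, blood was drawn just before dosing and at 1, 2, 4, 8 and 22 h after, into EDTA-2K tubes. Plasma was separated at 2500 × g for 10 min at 4 °C. The dual agonist was measured by LC-MS after protein precipitation; liraglutide was measured by ELISA.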

[7] = target: Glucagon-like peptide 1 receptor (Macaca fascicularis, UniProt F8V479); experiment: Agonist activity at monkey GLP1R expressed in HEK293 cells assessed as cAMP accumulation after 30 mins by HTRF assay; type: cell-based, Macaca mulatta
[8] = Plasma concentration in diet-induced obesity cynomolgus monkey model at 8 ug/kg, sc for 6 weeks measured 2 hrs post dose on day 43 by LC-MS analysis; type: ADME, organism-based, Macaca fascicularis; conditions: 0.008 mg/kg; procedure, shortened: as §2
[9] = Plasma concentration in diet-induced obesity cynomolgus monkey model at 8 ug/kg, sc for 6 weeks measured 1 hr post dose on day 43 by LC-MS analysis; type: ADME, organism-based, Macaca fascicularis; conditions: 0.008 mg/kg; procedure, shortened: as §2
[10] = Agonist activity at monkey GIP receptor expressed in HEK293 cells assessed as cAMP accumulation after 30 mins by HTRF assay; type: cell-based, Macaca mulatta; conditions: Macaca mulatta, HEK293, 0.5 h; procedure, shortened: as §1
[11] = tested on: Cynomolgus monkey; experiment: Hypoglycemic activity in diet-induced obesity cynomolgus monkey model assessed as plasma HbA1c level at 1.5 ug/kg on day 1 to 3, 3 ug/kg on day 4 to 6, 4.5 ug/kg on day 7 to 9, 6 ug/kg from day 10 to 17 and 8 ug/kg on day 18 to 42 administered sc once daily measured on day 43 post last dose (reference value: 8.7 +/- 0.8%); type: functional, Macaca fascicularis
[12] = Plasma concentration in diet-induced obesity cynomolgus monkey model at 8 ug/kg, sc for 6 weeks measured […] dose on day 43 by LC-MS analysis; type: ADME, organism-based, Macaca fascicularis; conditions: 0.008 mg/kg; procedure, shortened: as §2
[13] = species on record: Homo sapiens; experiment: Selectivity ratio of EC50 for human glucagon receptor expressed in HEK293 cells to EC50 for human GLP1R expressed in HEK293 cells; type: cell-based; procedure, shortened: as §1
[14] = Plasma concentration in diet-induced obesity cynomolgus monkey model at 8 ug/kg, sc for 6 weeks measured 4 hrs post dose on day 43 by LC-MS analysis; type: ADME, organism-based, Macaca fascicularis; conditions: 0.008 mg/kg; procedure, shortened: as §2
[15] = Solubility in pH 4.5 acetate buffer at 10 mg/ml after 2 hrs by UPLC-UV analysis; type: physicochemical
Procedure, shortened: (§3)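 Buffers were 100 mM sodium acetate pH 4.5 or 100 mM sodium phosphate pH 7.4, with or without 0.5% phenol. Solid peptide was dispersed at 10 mg/mL, with content corrected by UPLC-MS and ion chromatography, and gently agitated for 2 h. After centrifugation (15 min, 3000 rcf), the supernatant was diluted 1:10 and quantified by UPLC-UV against a DMSO standard curve.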

[16] = Solubility in pH 4.5 acetate buffer at 10 mg/ml after 2 hrs by UPLC-UV analysis
[17] = target: T1, Gastric inhibitory polypeptide receptor (Homo sapiens, UniProt P48546); experiment: Agonist activity at human GIP receptor expressed in HEK293 cells assessed as cAMP accumulation after 30 mins by HTRF assay; type: functional, cell-based
T1 sequence (P48546 whole entry): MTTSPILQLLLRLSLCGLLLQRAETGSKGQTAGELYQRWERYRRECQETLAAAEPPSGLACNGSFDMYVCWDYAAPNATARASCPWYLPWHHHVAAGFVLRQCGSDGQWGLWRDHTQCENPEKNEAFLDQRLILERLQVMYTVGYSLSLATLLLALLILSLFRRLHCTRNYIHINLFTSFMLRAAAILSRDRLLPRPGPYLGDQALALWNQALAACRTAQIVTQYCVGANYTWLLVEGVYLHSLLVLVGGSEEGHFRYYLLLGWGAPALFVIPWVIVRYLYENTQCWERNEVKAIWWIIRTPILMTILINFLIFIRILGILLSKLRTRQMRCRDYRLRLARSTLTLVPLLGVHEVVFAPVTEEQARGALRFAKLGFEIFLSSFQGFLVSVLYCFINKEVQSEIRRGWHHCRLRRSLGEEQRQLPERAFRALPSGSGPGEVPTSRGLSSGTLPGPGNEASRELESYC

[18] = Ratio of EC50 for monkey glucagon receptor expressed in HEK293 cells to EC50 for human glucagon receptor expressed in HEK293 cells; type: cell-based; procedure, shortened: as §1
[19] = AUC (0 to 22 hrs) in diet-induced obesity cynomolgus monkey model at 8 ug/kg, sc for 6 weeks on day 43 by LC-MS analysis; type: ADME, organism-based, Macaca fascicularis; set-up: dose 8 ug/kg, time < 22 hr, route subcutaneous; conditions: in vivo, 0.008 mg/kg; procedure, shortened: as §2
[20] = Solubility in pH 4.5 acetate buffer at 10 mg/ml after 2 hrs in presence of 0.5% phenol by UPLC-UV analysis; type: physicochemical; procedure, shortened: as §3
[21] = Plasma concentration in diet-induced obesity cynomolgus monkey model at 8 ug/kg, sc for 6 weeks measured 8 hrs post dose on day 43 by LC-MS analysis; type: ADME, organism-based, Macaca fascicularis; conditions: 0.008 mg/kg; procedure, shortened: as §2
[22] = tested on: Cynomolgus monkey; experiment: Potency index, ratio of liraglutide dose to compound dose for antiobesity activity in diet-induced obesity cynomolgus monkey model assessed as reduction in body weight administered sc once daily measured every 3 to 4 days during compound dosing; type: functional, Macaca fascicularis

Glucagon receptor, sequence (P47871 whole entry): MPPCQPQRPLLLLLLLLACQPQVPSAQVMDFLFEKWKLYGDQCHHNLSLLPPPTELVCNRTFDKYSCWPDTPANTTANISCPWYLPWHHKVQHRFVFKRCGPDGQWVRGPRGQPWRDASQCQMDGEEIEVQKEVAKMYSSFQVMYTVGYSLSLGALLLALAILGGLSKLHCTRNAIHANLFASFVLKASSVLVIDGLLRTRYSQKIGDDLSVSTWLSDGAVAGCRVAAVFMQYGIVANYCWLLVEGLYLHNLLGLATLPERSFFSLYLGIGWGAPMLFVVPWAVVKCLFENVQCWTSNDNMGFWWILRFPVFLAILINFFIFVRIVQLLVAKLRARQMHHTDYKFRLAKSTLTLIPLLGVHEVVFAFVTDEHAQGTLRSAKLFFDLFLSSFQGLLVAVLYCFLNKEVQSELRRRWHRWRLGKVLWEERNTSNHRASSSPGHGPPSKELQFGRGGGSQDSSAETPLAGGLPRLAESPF
Glucagon-like peptide 1 receptor (Homo sapiens, UniProt P43220), sequence (P43220 whole entry): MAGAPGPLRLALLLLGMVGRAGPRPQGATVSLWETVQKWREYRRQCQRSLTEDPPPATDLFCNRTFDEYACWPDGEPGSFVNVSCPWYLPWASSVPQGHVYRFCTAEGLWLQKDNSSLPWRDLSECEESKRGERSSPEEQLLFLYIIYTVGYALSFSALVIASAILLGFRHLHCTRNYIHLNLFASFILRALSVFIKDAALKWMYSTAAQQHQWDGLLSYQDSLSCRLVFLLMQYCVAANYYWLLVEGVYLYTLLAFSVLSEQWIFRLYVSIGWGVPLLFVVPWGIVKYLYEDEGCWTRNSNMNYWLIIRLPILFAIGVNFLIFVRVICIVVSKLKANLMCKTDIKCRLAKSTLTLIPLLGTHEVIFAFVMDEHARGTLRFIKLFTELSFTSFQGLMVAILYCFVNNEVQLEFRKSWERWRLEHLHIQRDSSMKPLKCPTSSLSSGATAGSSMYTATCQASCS
Glucagon-like peptide 1 receptor (Macaca fascicularis, UniProt F8V479), sequence (F8V479 whole entry): as the sequence (P43220 whole entry) above, with A4T, M17V, S135N, F143S, S225G, L228V, L260F, W264R, I272V counted along it

CCCCCCCCCCCCCCCCC(=O)[C@H](CCN[C@@H](CCC(=O)NCCCC[C@H](NC(=O)[C@H](CCC(N)=O)NC(=O)[C@H](CCCCN)NC(=O)[C@H](CO)NC(=O)[C@H](CC(C)C)NC(=O)[C@H](CC(=O)O)NC(=O)[C@H](CO)NC(=O)[C@@H](NC(=O)[C@H](Cc1ccccc1)NC(=O)[C@@H](NC(=O)CNC(=O)[C@H](CCC(N)=O)NC(=O)C(C)(C)NC(=O)[C@@H](N)Cc1cnc[nH]1)[C@@H](C)O)[C@@H](C)O)C(=O)N[C@@H](CC(=O)O)C(=O)N[C@@H](CCC(=O)O)C(=O)N[C@@H](CCC(N)=O)C(=O)N[C@@H](CCCNC(=N)N)C(=O)N[C@@H](C)C(=O)N[C@@H](CCCCN)C(=O)N[C@@H](CC(C)C)C(=O)N[C@@H](Cc1ccccc1)C(=O)N[C@H](C(=O)N[C@@H](CCC(=O)O)C(=O)N[C@@H](Cc1c[nH]c2ccccc12)C(=O)N[C@@H](CC(C)C)C(=O)NC(C)(C)C(=O)N[C@@H](C)C(=O)NCC(=O)NCC(=O)N1CCC[C@H]1C(=O)N1CCC[C@H]1C(=O)N[C@@H](CO)C(=O)N[C@@H](C)C(=O)N[C@@H](CCCCN)C(=O)N1CCC[C@H]1C(=O)N1CCC[C@H]1C(=O)N1CCC[C@H]1C(=O)N[C@@H](CCCCN)C(N)=O)[C@@H](C)CC)C(=O)O)C(=O)O gave an EC50 [1] of 0.0018 nM, an Activity [2] of 6.9% and a solubility at 2 h [3] of no less than 10000 µg/mL. It also gave an EC50 [4] of 0.029 nM, an EC50 [5] of 0.129 nM and a concentration at 22 h [6] of 0.69 ng/mL. For the same compound, the EC50 [7] was 0.002 nM, the concentration at 2 h [8] was 28 ng/mL and the concentration at 1 h [9] was 21.6 ng/mL. The EC50 [10] was 2.05 nM, the Activity [11] was 7.1% and the concentration at 1008 h [12] was 0.66 ng/mL. It also gave a Ratio EC50 [13] of 10 to 15, a concentration at 4 h [14] of 24.3 ng/mL and a solubility at 2 h [15] of no less than 10000 µg/mL. For the same compound, the solubility at 2 h [16] was no less than 10000 µg/mL, the EC50 [17] was 2.03 nM and the Ratio EC50 [18] was 4. For the same compound, the AUC at 22 h [19] was 254 ng·h/mL, the solubility at 2 h [20] was no less than 10000 µg/mL and the concentration at 8 h [21] was 12.4 ng/mL. The Ratio [22] was 5.
